Experimental data published in ChEMBL document CHEMBL3808372, “Identification of quinones as novel PIM1 kinase inhibitors” (Bioorg Med Chem Lett, 2016).

Tests used:
[1] = molecular target: Casein kinase I isoform gamma-2 (Homo sapiens) (UniProt P78368); assay: Inhibition of full length human CSNK1G2 expressed in bacterial system assessed as enzyme activity at 10 uM by KINOMEScan assay; set-up: scale not given: the % may be the effect or the level left
Procedure, shortened: (§1)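 Commercial KINOMEscan binding panel of 100 kinases, test compound at 10 μM. Results are primary-screen binding interactions expressed as % Ctrl = (test compound signal − positive control signal)/(negative control signal − positive control signal) × 100. Lower % Ctrl means stronger binding.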

[2] = molecular target: Ephrin type-A receptor 2 (Homo sapiens) (UniProt P29317); assay: Inhibition of human EPHA2 (593 to 891 amino acid residues) assessed as enzyme activity at 10 uM by KINOMEScan assay expressed in bacterial system assessed as enzyme activity at 10 uM by KINOMEScan assay; set-up: scale not given: the % may be the effect or the level left; procedure, shortened: as §1
[3] = molecular target: cAMP-dependent protein kinase catalytic subunit alpha (Homo sapiens) (UniProt P17612); assay: Inhibition of human PKAC-alpha (10 to 351 amino acid residues) expressed in bacterial system assessed as enzyme activity at 10 uM by KINOMEScan assay; set-up: scale not given: the % may be the effect or the level left
Procedure, shortened: (§2)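 Single-concentration competition binding screen (KINOMEscan) across a 100-kinase panel at 10 μM. Primary binding read-out is reported as % of control: (test signal − positive-control signal)/(negative-control signal − positive-control signal) × 100. Lower values indicate stronger binding.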

[4] = molecular target: Casein kinase I isoform delta (Homo sapiens) (UniProt P48730); assay: Inhibition of full length human CSNK1D expressed in bacterial system assessed as enzyme activity at 10 uM by KINOMEScan assay system assessed as enzyme activity at 10 uM by KINOMEScan assay; set-up: scale not given: the % may be the effect or the level left
Procedure, shortened: (§3)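 Competition binding screen on a 100-kinase KINOMEscan panel, compound tested at a single 10 μM concentration. Primary binding read-out expressed as % Ctrl = (test compound signal − positive control signal)/(negative control signal − positive control signal) × 100, with lower values meaning stronger binding.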

[5] = molecular target: Tyrosine-protein kinase receptor UFO (Homo sapiens) (UniProt P30530); assay: Inhibition of human AXL (497 to 821 amino acid residues) assessed as enzyme activity at 10 uM by KINOMEScan assay expressed in bacterial system assessed as enzyme activity at 10 uM by KINOMEScan assay; set-up: scale not given: the % may be the effect or the level left
Procedure, shortened: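 Commercial KINOMEscan binding screen across a 100-kinase panel, test compound at 10 μM. Primary-screen binding interactions reported as % Ctrl = (test compound signal − positive control signal)/(negative control signal − positive control signal) × 100. Lower values indicate stronger hits.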

[6] = molecular target: MAP/microtubule affinity-regulating kinase 3 (Homo sapiens) (UniProt P27448); assay: Inhibition of full length human MARK3 expressed in bacterial system assessed as enzyme activity at 10 uM by KINOMEScan assay; set-up: scale not given: the % may be the effect or the level left; procedure, shortened: as §1
[7] = molecular target: Serine/threonine-protein kinase pim-2 (Homo sapiens) (UniProt Q9P1W9); assay: Inhibition of PIM2 (unknown origin)
[8] = molecular target: Proto-oncogene tyrosine-protein kinase Src (Homo sapiens) (UniProt P12931); assay: Inhibition of human SRC (240 to 536 amino acid residues) expressed in bacterial system assessed as enzyme activity at 10 uM by KINOMEScan assay; set-up: scale not given: the % may be the effect or the level left; procedure, shortened: as §2
[9] = molecular target: Serine/threonine-protein kinase pim-1 (Homo sapiens, UniProt P11309); assay: Share of MOE computational kinase hits for Pim family
[10] = molecular target: Mitogen-activated protein kinase 10 (Homo sapiens) (UniProt P53779); assay: Inhibition of human JNK3 (28 to 422 amino acid residues) assessed as enzyme activity at 10 uM by KINOMEScan assay; set-up: scale not given: the % may be the effect or the level left; procedure, shortened: as §3
[11] = molecular target: Dual specificity mitogen-activated protein kinase kinase 1 (Homo sapiens) (UniProt Q02750); assay: Inhibition of full length human MEK1 assessed as enzyme activity at 10 uM by KINOMEScan assay; set-up: scale not given: the % may be the effect or the level left; procedure, shortened: as §3
[12] = molecular target: Phosphatidylinositol 4-phosphate 3-kinase C2 domain-containing subunit beta (Homo sapiens) (UniProt O00750); assay: Inhibition of human PIK3C2B (1 to 1634 amino acid residues) assessed as enzyme activity at 10 uM by KINOMEScan assay; set-up: scale not given: the % may be the effect or the level left; procedure, shortened: as §1
Sequence of Phosphatidylinositol 4-phosphate 3-kinase C2 domain-containing subunit beta (Homo sapiens) (O00750 whole entry, the tested form may be a part): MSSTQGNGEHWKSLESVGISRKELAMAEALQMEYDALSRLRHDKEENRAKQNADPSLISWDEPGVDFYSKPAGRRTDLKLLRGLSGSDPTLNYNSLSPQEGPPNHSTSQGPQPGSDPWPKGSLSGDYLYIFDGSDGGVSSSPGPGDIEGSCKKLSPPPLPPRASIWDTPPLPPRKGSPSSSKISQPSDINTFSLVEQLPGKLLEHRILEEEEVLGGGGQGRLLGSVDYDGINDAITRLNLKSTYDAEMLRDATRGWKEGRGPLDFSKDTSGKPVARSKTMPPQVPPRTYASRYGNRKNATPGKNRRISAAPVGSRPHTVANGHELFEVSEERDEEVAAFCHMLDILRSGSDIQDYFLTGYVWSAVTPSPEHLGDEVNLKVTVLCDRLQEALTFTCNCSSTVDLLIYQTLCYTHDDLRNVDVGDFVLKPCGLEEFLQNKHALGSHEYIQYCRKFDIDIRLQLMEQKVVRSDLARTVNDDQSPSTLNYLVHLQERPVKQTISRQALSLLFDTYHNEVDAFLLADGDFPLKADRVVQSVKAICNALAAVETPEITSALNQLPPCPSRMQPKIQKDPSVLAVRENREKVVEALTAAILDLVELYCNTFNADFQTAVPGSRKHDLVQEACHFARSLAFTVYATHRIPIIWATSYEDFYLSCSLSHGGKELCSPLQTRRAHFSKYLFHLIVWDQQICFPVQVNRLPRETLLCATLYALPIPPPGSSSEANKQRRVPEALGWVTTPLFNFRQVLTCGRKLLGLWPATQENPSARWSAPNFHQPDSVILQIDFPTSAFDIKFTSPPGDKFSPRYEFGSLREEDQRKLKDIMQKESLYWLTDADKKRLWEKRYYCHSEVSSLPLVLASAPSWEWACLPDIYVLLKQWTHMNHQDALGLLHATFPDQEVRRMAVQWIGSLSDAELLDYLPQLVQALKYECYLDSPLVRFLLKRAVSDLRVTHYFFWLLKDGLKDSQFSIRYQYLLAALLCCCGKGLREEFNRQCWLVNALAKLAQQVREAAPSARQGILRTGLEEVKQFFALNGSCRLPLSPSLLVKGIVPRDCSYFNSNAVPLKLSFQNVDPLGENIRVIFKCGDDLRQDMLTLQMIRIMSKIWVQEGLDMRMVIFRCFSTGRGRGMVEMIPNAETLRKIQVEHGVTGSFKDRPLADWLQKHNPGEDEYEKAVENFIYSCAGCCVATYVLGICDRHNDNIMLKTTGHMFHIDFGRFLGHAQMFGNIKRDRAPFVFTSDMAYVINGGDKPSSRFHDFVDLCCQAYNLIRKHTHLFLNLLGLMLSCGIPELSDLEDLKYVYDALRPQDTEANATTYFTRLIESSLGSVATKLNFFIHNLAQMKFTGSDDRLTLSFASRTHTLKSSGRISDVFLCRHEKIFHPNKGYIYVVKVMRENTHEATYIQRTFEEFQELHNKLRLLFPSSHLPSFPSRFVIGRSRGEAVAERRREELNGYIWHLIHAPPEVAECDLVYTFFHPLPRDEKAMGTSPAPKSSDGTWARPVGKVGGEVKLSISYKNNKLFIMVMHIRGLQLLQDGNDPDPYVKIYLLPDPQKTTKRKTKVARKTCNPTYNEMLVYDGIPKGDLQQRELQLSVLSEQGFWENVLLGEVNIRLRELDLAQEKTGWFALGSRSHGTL

[13] = test system: Tyrosine-protein kinase ABL1 (Homo sapiens), P00519 [E255K]; assay: Inhibition of human ABL1 kinase E255K mutant phosphorylation (229 to 512 amino acid residues) assessed as enzyme activity at 10 uM by KINOMEScan assay; set-up: scale not given: the % may be the effect or the level left; procedure, shortened: as §3
[14] = molecular target: Cyclin-dependent kinase (Homo sapiens) (UniProt P06493+P11802+P24941+Q00535+Q00534+P50613+Q00526+Q00536+Q07002+P49336+Q00537+P21127+Q96Q40+Q9BWU1+O94921+P50750+Q15131+Q14004+Q8IZL9+Q9NYV4); assay: Share of MOE computational kinase hits for CDK
[15] = molecular target: Serine/threonine-protein kinase PLK3 (Homo sapiens) (UniProt Q9H4B4); assay: Inhibition of human PLK3 (42 to 334 amino acid residues) assessed as enzyme activity at 10 uM by KINOMEScan assay; set-up: scale not given: the % may be the effect or the level left; procedure, shortened: as §2
Sequence of Serine/threonine-protein kinase PLK3 (Homo sapiens) (Q9H4B4 whole entry, looked up, the tested form may be a part): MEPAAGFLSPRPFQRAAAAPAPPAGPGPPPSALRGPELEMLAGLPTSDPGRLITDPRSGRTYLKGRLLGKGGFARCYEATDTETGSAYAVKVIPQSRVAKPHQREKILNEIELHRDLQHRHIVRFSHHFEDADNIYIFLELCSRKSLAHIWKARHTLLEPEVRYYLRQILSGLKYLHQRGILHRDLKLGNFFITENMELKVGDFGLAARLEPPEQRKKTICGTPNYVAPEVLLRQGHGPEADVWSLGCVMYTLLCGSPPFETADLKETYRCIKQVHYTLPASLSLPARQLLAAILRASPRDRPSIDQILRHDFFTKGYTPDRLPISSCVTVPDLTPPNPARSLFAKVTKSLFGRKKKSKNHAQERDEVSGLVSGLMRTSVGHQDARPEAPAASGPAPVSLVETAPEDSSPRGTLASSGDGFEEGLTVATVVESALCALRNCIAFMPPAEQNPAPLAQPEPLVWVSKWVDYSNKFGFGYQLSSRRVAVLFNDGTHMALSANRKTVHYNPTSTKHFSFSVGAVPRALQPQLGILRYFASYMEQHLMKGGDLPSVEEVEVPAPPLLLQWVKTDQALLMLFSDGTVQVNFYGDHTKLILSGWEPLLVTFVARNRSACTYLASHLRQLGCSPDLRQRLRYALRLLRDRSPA

[16] = molecular target: Death-associated protein kinase 1 (Homo sapiens) (UniProt P53355); assay: Share of MOE computational kinase hits for DAPK
[17] = molecular target: Vascular endothelial growth factor receptor 2 (Homo sapiens) (UniProt P35968); assay: Inhibition of human VEGFR2 (787 to 1253 amino acid residues) assessed as enzyme activity at 10 uM by KINOMEScan assay; set-up: scale not given: the % may be the effect or the level left; procedure, shortened: as §1
[18] = molecular target: Mitogen-activated protein kinase 9 (Homo sapiens) (UniProt P45984); assay: Inhibition of full length human JNK2 assessed as enzyme activity at 10 uM by KINOMEScan assay; set-up: scale not given: the % may be the effect or the level left; procedure, shortened: as §3
Sequence of Mitogen-activated protein kinase 9 (Homo sapiens) (P45984 whole entry, looked up, the tested form may be a part): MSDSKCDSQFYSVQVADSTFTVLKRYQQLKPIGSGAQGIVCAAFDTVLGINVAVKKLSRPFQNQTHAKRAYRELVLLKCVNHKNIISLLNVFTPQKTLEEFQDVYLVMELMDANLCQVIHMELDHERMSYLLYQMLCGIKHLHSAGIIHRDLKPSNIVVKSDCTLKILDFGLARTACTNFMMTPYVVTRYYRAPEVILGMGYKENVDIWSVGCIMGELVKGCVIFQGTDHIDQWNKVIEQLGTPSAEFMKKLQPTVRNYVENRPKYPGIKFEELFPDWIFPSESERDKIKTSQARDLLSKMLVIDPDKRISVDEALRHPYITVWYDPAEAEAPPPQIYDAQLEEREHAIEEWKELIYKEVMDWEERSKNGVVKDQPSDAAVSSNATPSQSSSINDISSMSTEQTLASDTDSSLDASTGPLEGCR

[19] = molecular target: SRSF protein kinase 3 (Homo sapiens) (UniProt Q9UPE1); assay: Inhibition of human SRPK3 (41 to 567 amino acid residues) expressed in bacterial system assessed as enzyme activity at 10 uM by KINOMEScan assay; set-up: scale not given: the % may be the effect or the level left; procedure, shortened: as §2
[20] = molecular target: Fibroblast growth factor receptor 2 (Homo sapiens) (UniProt P21802); assay: Inhibition of human FGFR2 (457 to 769 amino acid residues) assessed as enzyme activity at 10 uM by KINOMEScan assay expressed in bacterial system assessed as enzyme activity at 10 uM by KINOMEScan assay; set-up: scale not given: the % may be the effect or the level left; procedure, shortened: as §1
[21] = molecular target: TGF-beta receptor type-1 (Homo sapiens) (UniProt P36897); assay: Inhibition of human TGFBR1 (179 to 503 amino acid residues) expressed in bacterial system assessed as enzyme activity at 10 uM by KINOMEScan assay; set-up: scale not given: the % may be the effect or the level left; procedure, shortened: as §1
Sequence of TGF-beta receptor type-1 (Homo sapiens) (P36897 whole entry, the tested form may be a part): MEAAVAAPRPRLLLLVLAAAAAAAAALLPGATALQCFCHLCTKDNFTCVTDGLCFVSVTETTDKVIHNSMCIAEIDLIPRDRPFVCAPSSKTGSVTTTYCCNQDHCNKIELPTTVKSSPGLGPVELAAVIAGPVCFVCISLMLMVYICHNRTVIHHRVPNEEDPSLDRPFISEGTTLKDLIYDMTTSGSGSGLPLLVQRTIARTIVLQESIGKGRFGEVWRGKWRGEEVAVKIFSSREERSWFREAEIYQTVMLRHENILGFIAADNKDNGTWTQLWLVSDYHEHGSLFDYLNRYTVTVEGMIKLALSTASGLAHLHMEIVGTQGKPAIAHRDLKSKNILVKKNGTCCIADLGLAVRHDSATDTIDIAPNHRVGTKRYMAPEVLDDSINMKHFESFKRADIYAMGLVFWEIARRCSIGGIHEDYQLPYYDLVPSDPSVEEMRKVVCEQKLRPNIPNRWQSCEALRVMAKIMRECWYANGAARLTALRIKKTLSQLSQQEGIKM

[22] = molecular target: Inhibitor of nuclear factor kappa-B kinase subunit alpha (Homo sapiens) (UniProt O15111); assay: Inhibition of full length human IKK-alpha assessed as enzyme activity at 10 uM by KINOMEScan assay; set-up: scale not given: the % may be the effect or the level left; procedure, shortened: as §3
[23] = molecular target: Receptor tyrosine-protein kinase erbB-4 (Homo sapiens) (UniProt Q15303); assay: Inhibition of human ERBB4 (690 to 994 amino acid residues) assessed as enzyme activity at 10 uM by KINOMEScan assay expressed in bacterial system assessed as enzyme activity at 10 uM by KINOMEScan assay; set-up: scale not given: the % may be the effect or the level left; procedure, shortened: as §3
Sequence of Receptor tyrosine-protein kinase erbB-4 (Homo sapiens) (Q15303 whole entry, the tested form may be a part): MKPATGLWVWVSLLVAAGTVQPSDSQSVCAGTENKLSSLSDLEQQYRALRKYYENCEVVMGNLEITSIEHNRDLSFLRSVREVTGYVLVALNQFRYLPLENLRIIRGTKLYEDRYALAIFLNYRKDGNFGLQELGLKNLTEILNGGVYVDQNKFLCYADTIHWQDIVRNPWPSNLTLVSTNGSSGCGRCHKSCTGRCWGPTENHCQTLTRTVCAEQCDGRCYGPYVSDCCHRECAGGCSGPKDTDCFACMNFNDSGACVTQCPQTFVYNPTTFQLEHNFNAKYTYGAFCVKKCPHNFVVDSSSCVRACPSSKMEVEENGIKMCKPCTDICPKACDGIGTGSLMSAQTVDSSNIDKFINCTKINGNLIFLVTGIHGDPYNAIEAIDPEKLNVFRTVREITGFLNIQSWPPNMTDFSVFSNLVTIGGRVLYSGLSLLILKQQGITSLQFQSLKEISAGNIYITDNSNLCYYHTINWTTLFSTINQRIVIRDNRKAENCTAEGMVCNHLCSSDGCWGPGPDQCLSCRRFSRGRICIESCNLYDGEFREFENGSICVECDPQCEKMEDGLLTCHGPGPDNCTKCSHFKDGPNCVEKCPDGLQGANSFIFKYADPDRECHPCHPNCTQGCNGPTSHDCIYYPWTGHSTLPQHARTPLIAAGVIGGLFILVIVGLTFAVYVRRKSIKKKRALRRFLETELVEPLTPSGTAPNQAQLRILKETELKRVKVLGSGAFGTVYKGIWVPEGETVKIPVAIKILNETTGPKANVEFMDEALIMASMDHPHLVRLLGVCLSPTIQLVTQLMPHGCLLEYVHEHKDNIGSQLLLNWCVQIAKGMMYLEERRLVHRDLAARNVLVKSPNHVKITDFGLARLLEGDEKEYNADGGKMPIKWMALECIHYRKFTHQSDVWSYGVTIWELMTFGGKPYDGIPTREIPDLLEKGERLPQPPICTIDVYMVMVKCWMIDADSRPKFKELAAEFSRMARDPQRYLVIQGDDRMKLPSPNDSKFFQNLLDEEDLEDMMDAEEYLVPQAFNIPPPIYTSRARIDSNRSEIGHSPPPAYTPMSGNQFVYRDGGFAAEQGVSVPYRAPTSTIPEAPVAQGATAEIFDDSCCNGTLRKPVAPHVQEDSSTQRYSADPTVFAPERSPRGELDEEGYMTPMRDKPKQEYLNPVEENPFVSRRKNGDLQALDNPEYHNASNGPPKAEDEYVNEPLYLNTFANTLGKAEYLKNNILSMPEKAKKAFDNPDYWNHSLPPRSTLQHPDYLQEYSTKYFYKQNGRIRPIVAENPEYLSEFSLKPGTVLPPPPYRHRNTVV

[24] = molecular target: Dual specificity mitogen-activated protein kinase kinase 2 (Homo sapiens) (UniProt P36507); assay: Inhibition of full length human MEK2 assessed as enzyme activity at 10 uM by KINOMEScan assay; set-up: scale not given: the % may be the effect or the level left; procedure, shortened: as §3
Sequence of Dual specificity mitogen-activated protein kinase kinase 2 (Homo sapiens) (P36507 whole entry): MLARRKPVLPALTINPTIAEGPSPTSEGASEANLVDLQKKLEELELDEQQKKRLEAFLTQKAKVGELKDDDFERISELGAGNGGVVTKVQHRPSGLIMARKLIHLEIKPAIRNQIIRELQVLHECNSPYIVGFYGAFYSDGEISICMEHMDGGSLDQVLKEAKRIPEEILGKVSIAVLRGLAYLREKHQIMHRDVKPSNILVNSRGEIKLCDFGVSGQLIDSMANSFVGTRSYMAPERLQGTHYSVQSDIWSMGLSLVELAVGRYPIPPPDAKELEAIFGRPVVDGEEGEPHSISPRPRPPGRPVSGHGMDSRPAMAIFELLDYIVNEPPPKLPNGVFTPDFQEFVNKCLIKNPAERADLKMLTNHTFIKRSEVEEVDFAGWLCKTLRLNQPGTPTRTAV

Compound: O=C1C2=C(C(=O)c3c(O)ccc(O)c31)[C@@H](O)[C@@H](O)[C@@H](O)C2
- Activity [1]: 100%
- Activity [2]: 100%
- Activity [3]: 84%
- Activity [4]: 30%
- Activity [5]: 100%
- Activity [6]: 100%
- % of MOE kinase hits [7]: 29%
- Activity [8]: 91%
- % of MOE kinase hits [9]: 29%
- Activity [10]: 76%
- Activity [11]: 92%
- Activity [12]: 100%
- Activity [13]: 96%
- % of MOE kinase hits [14]: 7%
- Activity [15]: 54%
- % of MOE kinase hits [16]: 7%
- Activity [17]: 100%
- Activity [18]: 84%
- Activity [19]: 93%
- Activity [20]: 100%
- Activity [21]: 100%
- Activity [22]: 87%
- Activity [23]: 95%
- Activity [24]: 96%
